In ChEMBL document CHEMBL3112575, “N¹,N¹-Dimethyl-N³-(3-(trifluoromethyl)phenethyl)propane-1,3-diamine, a new lead for the treatment of human African trypanosomiasis” (Eur J Med Chem, 2014):

What follows are compounds tested on Trypanosoma brucei brucei (assay: Antitrypanosomal activity against bloodstream form of Trypanosoma brucei brucei 427 after 48 hrs by Alamar Blue staining based fluorescence assay). Details: Trypanosoma brucei, 427, 48 h.
Type: functional, organism-based
Procedure, shortened: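 Starting inoculum 2×10³ bloodstream-form parasites per well in HMI-9 with 10% FBS, exposed to two-fold serial drug dilutions for 48 h at 37°C, 5% CO₂. Alamar Blue then added, with a further 4 h incubation. Fluorescence read at Ex 544/Em 590. Each plate included drug-free parasite wells and parasite-free, drug-free wells. IC₅₀ from three biological replicates, each the mean of three technical replicates.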

SMILES | IC50 [µM]
CN(C)CCCNCCc1cccc(F)c1 | > 8
CN(C)CCCNCCc1ccc(Cl)cc1 | > 8
CN(C)CCCNCCc1ccccc1F | > 8
CN(C)CCCNCCc1c(Cl)cccc1Cl | > 8
CN(C)CCCNCCc1ccccc1Cl | > 8
C#CCNCCc1cc(OC)c(Br)cc1Br | > 8
CN(C)CCCNCCc1ccc(F)cc1 | > 8
CN(C)CCCNCCc1ccc(Cl)cc1Cl | > 8
C#CCCNCCc1cc(OC)c(Br)cc1Br | > 8
CN(C)CCCNCCc1ccc(Br)cc1 | > 8
COc1cc(CCNCCCN)c(Br)cc1Br | 2
CN(C)CCCNCCc1c(F)cccc1Cl | > 8
CN(C)CCCNCCc1cccc(C(F)(F)F)c1 | 0.5
CN(C)CCCNCCc1ccc(Cl)c(Cl)c1 | > 8
CN(C)CCCNC1Cc2ccccc2C1 | > 8
C#CCN(CCCN(C)C)CCc1cc(OC)c(Br)cc1Br | > 8
COc1cc(CCN(CCCN(C)C)C(C)=O)c(Br)cc1Br | > 8
CN(C)CCCNCCc1cccc(Cl)c1 | 0.7
CN(C)CCCNCCc1cccs1 | > 8
CN(C)CCCNCCc1ccc2ccccc2c1 | 4
COc1cc(CCN2CCCC2)c(Br)cc1Br | > 8
CN(C)CCCNCCc1cccc(Br)c1 | > 8
CN(C)CCCNCCc1ccccc1Br | > 8
COc1cc(CCNCCCO)c(Br)cc1Br | > 8

Continued, values first:

IC50 [µM] | SMILES
> 8 | CN(C)CCCNCc1ccc(O)cc1
> 8 | CN(C)CCCNCc1c(Br)cc(Br)c(O)c1Br
> 8 | COc1ccc(CNCCCN(C)C)cc1
> 8 | COc1c(Br)cc(CNCCCN(C)C)cc1Br
> 8 | COc1ccc(CCNCCCN(C)C)cc1Cl
> 8 | COc1cccc(CCNCCCN(C)C)c1
> 8 | COc1c(Br)cc(Br)c(CNCCCN(C)C)c1Br
> 8 | CN(C)CCCNCc1cc(Br)c(O)c(Br)c1
0.3 | COc1cc(CCNCCCN(C)C)c(Br)cc1Br
> 8 | COc1ccc(CCNCCCN(C)C)cc1Br
2.2 | CN(C)CCCNCc1cc(O)c(Br)cc1Br
> 8 | CN(C)CCCNCc1cccc(O)c1
> 8 | COc1ccc(Br)cc1CCNCCCN(C)C
4 | COc1ccc(Br)c(CCNCCCN(C)C)c1Br
> 8 | COc1cccc(CNCCCN(C)C)c1
4.6 | COc1cc(CNCCCN(C)C)c(Br)cc1Br
